Measurements as given in ChEMBL document CHEMBL4145656, “Additional Insights into Hypericum perforatum Content: Isolation, Total Synthesis, and Absolute Configuration of Hyperbiphenyls A and B from Immunomodulatory Root Extracts” (J Nat Prod, 2018).
The source made the active and inactive calls. No cut-off for these calls is given here.

Assays:
HUVEC [1] = test: Immunomodulatory activity in HUVEC assessed as inhibition of IFNgamma-induced MHC-1 expression at 10 uM pretreated for 1 hr followed by IFNgamma stimulation and measured after 48 hrs by immunostaining based flow cytometry relative to control; format: functional, Homo sapiens; parameters: scale not given: the % may be the effect or the level left
How it was run: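 Cultured vascular endothelial cells were stimulated with IFNγ to upregulate MHC molecules (MHC class I, class II, HLA-E) in the presence of the test compound at 10 μM. Surface expression of MHC was then quantified by flow cytometry.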

HUVEC [2] = test: Immunomodulatory activity in HUVEC assessed as inhibition of IFNgamma-induced MICA expression at 10 uM pretreated for 1 hr followed by IFNgamma stimulation and measured after 48 hrs by immunostaining based flow cytometry relative to control; format: functional
HUVEC [3] = test: Immunomodulatory activity in HUVEC assessed as inhibition of IFNgamma-induced HLA-E expression at 10 uM pretreated for 1 hr followed by IFNgamma stimulation and measured after 48 hrs by immunostaining based flow cytometry relative to control; format: functional
How it was run: (§1)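 Endothelial cells were stimulated with IFNγ to upregulate MHC class II and HLA-E in the presence of test agent at 10 μM. Surface expression was measured by flow cytometry.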

HUVEC [4] = test: Immunomodulatory activity in HUVEC assessed as inhibition of IFNgamma-induced HLA-DR expression at 10 uM pretreated for 1 hr followed by IFNgamma stimulation and measured after 48 hrs by immunostaining based flow cytometry relative to control; format: functional; how it was run: as §1
HUVEC [5] = test: Immunomodulatory activity in HUVEC assessed as inhibition of TNFalpha-induced VCAM1 expression at 5 to 50 uM measured by ELISA relative to control; format: functional, Homo sapiens
How it was run: (§2)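 Cell-based ELISA on cultured vascular endothelial cells quantifying surface molecules. Cells were stimulated with TNF to induce VCAM-1 and MICA, or with IFNγ to induce MHC class I. Test agents were present at 5, 25 and 50 μM.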

HUVEC [6] = test: Immunomodulatory activity in HUVEC assessed as inhibition of IFNgamma-induced MHC1 expression at 5 to 50 uM measured by ELISA relative to control; format: functional, Homo sapiens; how it was run: as §2
HUVEC [7] = test: Immunomodulatory activity in HUVEC assessed as inhibition of TNFalpha-induced MICA expression at 5 to 50 uM measured by ELISA relative to control; format: functional, Homo sapiens; how it was run: as §2
HUVEC [8] = test: Reduction in basal MICA expression in HUVEC at 10 uM measured after 1 hr by immunostaining based flow cytometry; format: ADME, cell-based; parameters: scale not given: the % may be the effect or the level left; details: human
HUVEC [9] = test: Effect on HLA-DR expression in HUVEC at 10 uM measured after 1 hr by immunostaining based flow cytometry; format: ADME, cell-based; details: human
HUVEC [10] = test: Effect on MHC-1 expression in HUVEC at 10 uM measured after 1 hr by immunostaining based flow cytometry; format: ADME, cell-based; details: human
HUVEC [11] = test: Effect on HLA-E expression in HUVEC at 10 uM measured after 1 hr by immunostaining based flow cytometry; format: ADME, cell-based; details: human

Structure (SMILES)	Activity (HUVEC [2]; Homo sapiens)	Activity (HUVEC [3]; Homo sapiens)	Activity (HUVEC [4]; Homo sapiens)	Activity (HUVEC [1]; Homo sapiens)	other results
O.O=P(O)(O)C(O)(Cn1ccnc1)P(=O)(O)O [ZOLEDRONIC ACID]					Activity (HUVEC [1]): 67%
COc1cc(-c2ccccc2)cc2c1C[C@@H](C(C)(C)O)O2	inactive	inactive	inactive	inactive	
COc1cc(-c2ccccc2)cc2c1C[C@H](O)C(C)(C)O2	inactive	inactive	inactive	inactive	
COc1cc2oc3cc(O)cc(O)c3c(=O)c2c2c1OC(C)(C)C=C2	inactive	inactive	inactive	inactive	
COc1cc(C2Oc3c(OC)cc4c(=O)c5ccccc5oc4c3OC2CO)ccc1O (configuration not stated)	inactive	inactive	inactive	inactive	
COc1c(O)ccc2c(=O)c3c(O)cc4c(c3oc12)C(C)(C)C(C)O4 (configuration not stated)					inhibition (INH) (HUVEC [5]): >50%; inhibition (INH) (HUVEC [6]): 10 - 25%; inhibition (INH) (HUVEC [7]): <10%; Activity (HUVEC [2]): 24%; Activity (HUVEC [3]): 40%; Activity (HUVEC [4]): 25%; Activity (HUVEC [8]): 25%; Activity (HUVEC [9]): Non-Toxic; Activity (HUVEC [10]): Non-Toxic; Activity (HUVEC [11]): Non-Toxic
